An excerpt weighted towards active compounds, which were near 1.9% of everything screened.
TbMetRS inhib: T. brucei MetRS inhibitors, primary screen, biochemical, luminescence | methionyl-tRNA synthetase (Trypanosoma brucei brucei) | purified T. brucei MetRS, ATP depletion, Kinase-Glo luminescence | inhibition, % at 11.9 µM | 360,000 tested, 0.4% active | AID 624268, 2012;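 active = inhibition above a per-plate cutoff of the control wells' mean inhibition plus 3 SD, cut at about 5.5% in these data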;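 note: 0% = DMSO wells median and 100% = median of wells with control inhibitor compound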
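Assay system: T. brucei methionyl-tRNA synthetase, purified | Medium: HEPES buffer with MgCl2, KCl, DTT, spermine, BSA, pyrophosphatase | Compound: 11.9 µM single point | Incubation: 15 min enzyme-compound preincubation, 2 h reaction, 10 min detection, 25 °C | Measured by: Kinase-Glo luciferase luminescence reporting remaining unconsumed ATP | Measure: % inhibition normalized to control-well medians | Replication: Singlicate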
PLCb3 inh: human PLC-beta3 inhibitors, primary screen, biochemical, fluorescence; 1-phosphatidylinositol 4,5-bisphosphate phosphodiesterase beta-3 (Homo sapiens), Q01970; Purified PLC-beta3, fluorogenic substrate; inhibition, % at 12.2 µM; 370,000 tested, 0.18% active; AID 720704, 2013;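 note: 0% = median of compound wells on plate and 100% = full blocker control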
PLC-gamma1 inh: PLC-gamma1 enzyme inhibitors, primary screen, biochemical, fluorescence, purified enzyme; 370,000 tested, 0.84% active; inhibition, % at 12.2 µM; fluorogenic substrate; AID 720700, 2013; 1-phosphatidylinositol 4,5-bisphosphate phosphodiesterase gamma-1 (Homo sapiens), P19174; in the data active = inhibition above about 9.5%
HGIII-sPLA2 inh: human group III sPLA2 inhibitors, primary screen, biochemical, QFRET, BODIPY PC-A2 liposome substrate | Group 3 secretory phospholipase A2 (Homo sapiens), Q9NZ20 | QFRET BODIPY PC-A2 liposome hydrolysis, fluorescence | inhibition, % at 12.2 µM | 370,000 tested, 0.56% active | AID 743126, 2013;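 active = inhibition above mean plus 3 SD of compounds lying within the high and low control bounds, cut at about 19% in these data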;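 note: 0% = median of test compound wells and 100% = no enzyme DMSO wells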
PLCg1 ctr: PLC-gamma1 enzyme inhibitors, counter-screen for PLC-beta3 inhibitor project, biochemical, fluorescence | shares compounds with PLC-gamma1 inh | purified PLC-gamma1, fluorogenic substrate | inhibition, % at 12.3 µM | 3,300 tested, 3.1% active; in the data active = inhibition above about 9.5%
PLCbeta3 conf: PLC-beta3 inhibitor confirmation, biochemical, fluorescence, purified enzyme; shares compounds with PLC-gamma1 inh; fluorogenic substrate fluorescence; inhibition, % at 12.3 µM; 3,300 tested, 1% active; AID 743261, 2014
* = called active by the depositor; / = no result shown. Cut-off read from the data, not from the text of the source, unless noted: active = inhibition above about 11%; inactive = the rest.

SMILES	TbMetRS inhib	PLCb3 inh	PLC-gamma1 inh	HGIII-sPLA2 inh	PLCg1 ctr	PLCbeta3 conf
COc1cc(NC(=O)CCc2nc(-c3cccs3)no2)cc(OC)c1OC	-1	-1	0	-6	/	/
O=C(NCc1ccccc1)C1=C[C@H](c2ccc(C(F)(F)F)cc2)C[C@H](OCc2ccc(CO)cc2)O1	0	14*	7	-1	-11	-10
O=C(CSc1ncn[nH]1)Nc1ccc2c(c1)CCC2	-1	13*	6	-49	-4	0
Cc1cc(F)cc(-c2cc(C(=O)NCc3ccccc3)[nH]n2)c1	0	0	1	-13	/	/
CCCNC(=O)N[C@@H](CCSC)C(=O)OC	-1	3	-2	1	/	/
O=C(O)CCCN1C(=O)/C(=C\c2ccco2)SC1=S	0	-8	15*	-40	23*	-5
CCc1ccccc1NCC(=O)Nc1ccc(Cl)c(C(F)(F)F)c1	-1	8	12*	12	-1	1
COc1ccccc1-n1c(SCC(N)=O)nnc1-c1ccccc1	-1	0	0	4	/	/
CC(=O)N1CCSc2ccc(S(=O)(=O)NCCc3cccc(C)c3)cc21	0	-3	16*	-7	-1	-1
Cc1ccc(S(=O)(=O)N2OC(c3ccccc3)C[C@H]2CC=C(c2ccccc2)c2ccccc2)cc1 (stereo not given in full)	/	4	1	-8	/	/
CC1(C)CC2(CC(C)(C(=O)CSc3nc4ccccc4s3)OC2=O)C(=O)O1 (stereo not given)	0	11*	16*	-25	-3	-1
COc1ccc(C=O)cc1-c1cc(C(C)=O)c2n(c1=O)CCC2	/	0	0	7	/	/
CCCCNC(=O)C[C@H]1C[C@@]2(C(=O)OC)C(=C[C@H](C(C)C)O[C@@H]2C2CC2)N(CCc2ccc(OC)c(OC)c2)C1=O	/	-1	-13	-2	/	/
c1ccc(-c2nnc(-c3ccccc3)nn2)cc1	0	-1	0	7	/	/
CCOc1ccc(C)cc1S(=O)(=O)Nc1cccnc1	0	4	9.8*	-5	-20	-2
COC(=O)C1=C(C(=O)OC)[C@@]2([C@@H](Cc3ccc(C)cc3)Nc3ccccc3)C=C[C@@H]1O2	/	-3	-1	2	/	/
O=C(C[n+]1cc(-c2ccc(F)cc2)n2c1CCC2)Nc1nc(-c2ccc(F)cc2)cs1	0	8	12*	-23	0	-35
CCCCCC(=O)Nc1nc2ccccc2[nH]1	0	2	-3	4	/	/
COc1ccc(CC(=O)NCC2CCCN(Cc3cc(OC)cc(OC)c3)C2)cc1 (stereo not given)	-1	1	13*	6	-5	-4
COc1ccc(NC(=O)NC2(C)CCS(=O)(=O)C2)cc1 (stereo not given)	0	-4	12*	2	-3	0
COc1ccc(N)cc1CN1CCN(c2ncc(Cc3ccccc3)cn2)CC1	/	3	2	-7	/	/
C[C@@H]1CCC(=O)N(CC[C@H](Oc2ccccc2)c2ccccc2)CC1	0	4	13*	-9	2	2
CCN(CC)CCCNC(=O)C1CCC(=O)N(c2ccc(OC)cc2)C1c1ccc(F)cc1 (stereo not given)	0	0	12*	6	6	3
Cc1ccc(S(=O)(=O)NCC2CCC(C(=O)NCc3cccs3)CC2)cc1 (stereo not given)	0	2	3	0	/	/
COC(=O)[C@H](C)NC(=O)/C=C/c1ccc(OC)cc1	0	10	9.8*	-3	7	3
SMILES	TbMetRS inhib	PLCb3 inh	PLC-gamma1 inh	HGIII-sPLA2 inh	PLCg1 ctr	PLCbeta3 conf
N/C(=N\O)c1ccc(N2CCN(c3ncccc3C(F)(F)F)CC2)nc1	0	-5	5	0	/	/
CC(C)CN1C(=O)[C@@]2(CC(=O)N(C)C2c2ccccc2)c2cc(-n3cc(CCc4ccccc4)nn3)ccc21 (stereo not given in full)	/	1	10*	7	-2	0
CCCCOCCCNC(=O)C[C@H]1C[C@@]2(C(=O)OC)C(=C[C@H](C3CCCC3)O[C@@H]2C)N(Cc2cccc3ccccc23)C1=O	/	5	1	-12	/	/
CCC(NC(=O)CN1CCN(c2cccc(OC)c2)CC1)c1ccccc1 (stereo not given)	/	-1	0	4	/	/
NC(=O)C1CCN(CC(=O)c2c[nH]c3ccc(F)cc23)CC1	4	-5	0	-7	/	/
COc1ccc(/C=N/Nc2ccc(C(F)(F)F)cc2[N+](=O)[O-])cc1O	-1	7	11*	5	3	3
CCOC(=O)C(NC(=O)c1ccccc1)(N1CCOCC1)C(F)(F)F (stereo not given)	1	4	10*	4	-3	-3
CCOC(=O)COc1ccc(S(=O)(=O)N2CCN(c3ccc(OC)cc3)CC2)cc1	0	-2	9.5*	8	1	2
COc1ccc(CN(C)C(=O)c2ccc(NS(=O)(=O)c3ccc4[nH]c(=O)[nH]c4c3)cc2)c(OC)c1	0	-2	15*	-16	1	-5
Cc1ccc(NC(=O)c2nn(C34CC5CC(CC(C5)C3)C4)cc2[N+](=O)[O-])cc1	0	14*	12*	-6	7	11*
COc1cc(-c2noc(CCC(=O)Nc3cccnc3)n2)cc(OC)c1OC	-1	13*	4	3	-1	2
COc1cc(OC)cc(-c2noc([C@@H]3O[C@H](CO)[C@H](O)[C@H](O)[C@H]3O)n2)c1	0	1	0	6	/	/
COCCCNC(=O)C[C@H]1C[C@@]2(C(=O)OC)C(=C[C@H](C(C)C)O[C@@H]2C2CC2)N(CCC2=CCCCC2)C1=O	/	5	1	-7	/	/
Cc1cc(NC(=O)c2ccc(NS(=O)(=O)c3ccc(F)cc3)cc2)no1	/	4	3	-4	/	/
CC(C)(C)C1CCC(=O)N(CCSc2ccccc2)CC1 (stereo not given)	0	6	13*	0	-6	0
Cc1nc2c3cc(F)ccc3n(Cc3ccccc3)c2s1	1	-2	0	1	/	/
C/C(C=NNC(=O)CSc1nc2ccccc2n1Cc1ccccc1Cl)=C\c1ccccc1	/	0	3	2	/	/
CC(C)CCNC(=O)C1COC(O)(C(Cc2ccccc2)NC(=O)[C@@H](NC(=O)OCc2ccccc2)C(C)C)CN1 (stereo not given in full)	/	-3	-1	-1	/	/
O=C(CN(C(=O)c1ccccc1Cl)C1CCCCC1)Nc1ccc(Cl)c([N+](=O)[O-])c1	0	0	1	0	/	/
COC(=O)[C@]12C[C@H](CC(=O)N3CCSCC3)C(=O)N(Cc3cccc4ccccc34)C1=C[C@H](COCc1ccccc1)O[C@@H]2C	/	-2	4	4	/	/
CN(CCNC(=O)C1CCN(S(=O)(=O)c2cnc[nH]2)CC1)Cc1ccccc1	-1	1	12*	-8	8	9

Compound activity: PubChem, The Scripps Research Institute Molecular Screening Center
